Test results published in article PMC8027986 (Cell chemical biology, 2020).

Experiments:
recombinant PfMAGLLP = recombinant PfMAGLLP (Plasmodium falciparum, UniProt Q8IJ22); test: Fluorogenic substrate assay with rPfMAGLLP; format: biochemical; conditions: for inhibition at 1 µM: read-out: inhibition of esterase activity of PfMAGLLP; for inhibition of esterase activity of PfMAGLLP: 1 μM compound
[1] = test system: P. falciparum W2 parasites; test: P. falciparum replication assay; format: cell-based, Plasmodium falciparum; conditions: for EC50: Plasmodium falciparum, W2, 72 h, read-out: EC50 parasite growth inhibition; for effect of isopentenyl pyrophosphate (IPP) on potency: 72 h growth assays in presence and absence of IPP
How it was run: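 Synchronized ring-stage W2 parasites in human erythrocytes, at 1% parasitemia and 0.5% hematocrit, exposed to test compound for 72 h. Cultures fixed in 1% paraformaldehyde (final) for 30 min at room temperature, then stained overnight at 4°C with 50 nM YOYO-1. Infected (YOYO-1-positive) versus uninfected cells counted by flow cytometry.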

[2] = test system: Sal A-selected clones and parental Dd2_Polδ line; test: IC50 determination for Sal A-selected clones; format: cell-based, Plasmodium falciparum; conditions: versus parental Dd2_Polδ
[3] = test system: parasites expressing PfATP4 fused to GFP; test: Imaging of PfATP4-GFP parasites; format: cell-based, Plasmodium falciparum; conditions: 18 h treatment from 24-30 hpi; 2 μM Sal A or 6 μM Orlistat
[4] = test system: T. gondii depalmitoylase PPT1 (TgPPT1); test: FP-Rho labeling competition in T. gondii parasites; format: cell-based, Toxoplasma gondii; conditions: WT (Δku80) and ΔPPT1 parasites
[5] = test system: Dd2 parasites overexpressing PfMAGLLP or other putative Sal A targets; test: Dose-response assays with parasites overexpressing putative Sal A targets; format: cell-based, Plasmodium falciparum
[6] = molecular target: human depalmitoylase APT1 (Homo sapiens, UniProt O75608); test: FP-Rho labeling competition in HEK293T cells, APT1; format: cell-based
Sequence of human depalmitoylase APT1 (O75608 whole entry): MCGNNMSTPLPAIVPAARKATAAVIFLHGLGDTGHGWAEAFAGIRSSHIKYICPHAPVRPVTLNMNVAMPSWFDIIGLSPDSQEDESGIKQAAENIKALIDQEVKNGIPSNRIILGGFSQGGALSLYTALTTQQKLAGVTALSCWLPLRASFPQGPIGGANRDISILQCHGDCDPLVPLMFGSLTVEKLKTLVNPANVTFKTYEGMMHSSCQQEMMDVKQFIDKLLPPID

[7] = test system: serine hydrolases in Plasmodium falciparum parasites; test: FP-Rho labeling competition in whole Pf parasites; format: cell-based; conditions: 1 μM Sal A
How it was run: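 P. falciparum cultures (ring/trophozoite, 13% parasitemia) treated with DMSO or test compound for 3 h at 37°C. 50 μg clarified lysate labeled with 1 μM FP-Rho for 1 h at 37°C; SDS-PAGE with in-gel fluorescence scan.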

[8] = test system: Pf lines expressing WT-GFP or S179T-GFP PfPARE; test: Sal A sensitivity of parasites expressing WT or S179T PfPARE-GFP; format: cell-based, Plasmodium falciparum; conditions: WT-GFP versus S179T-GFP
[9] = molecular target: human depalmitoylase APT2 (Homo sapiens, UniProt O95372); test: FP-Rho labeling competition in HEK293T cells, APT2; format: cell-based
Sequence of human depalmitoylase APT2 (O95372 whole entry): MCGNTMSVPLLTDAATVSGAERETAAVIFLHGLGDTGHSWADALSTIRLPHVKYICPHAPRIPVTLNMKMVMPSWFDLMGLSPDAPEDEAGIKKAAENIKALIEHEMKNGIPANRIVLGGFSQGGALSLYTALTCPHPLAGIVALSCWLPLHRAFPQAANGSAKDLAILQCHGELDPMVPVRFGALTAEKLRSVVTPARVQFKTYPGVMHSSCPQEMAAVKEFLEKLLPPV
How it was run: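 Lysates of treated HEK293T cells, clarified at 4°C and quantified by BCA; 50 μg lysate labeled with 1 μM FP-Rho for 1 h at 37°C. Reactions quenched in reducing SDS sample buffer, resolved by SDS-PAGE, and gel fluorescence scanned (532-nm laser, 610-nm filter).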

[10] = test system: a variety of mammalian cell lines; conditions: ref Schulze et al., 2015; cited from earlier work

O=C(OC(C(F)(F)F)C(F)(F)F)N1CCN(C(c2ccc(Cl)cc2)c2ccc(Cl)cc2)CC1 [JW651]
potency against recombinant PfMAGLLP relative to Sal A (recombinant PfMAGLLP): virtually identical potency as Sal A | inhibition at 1 µM (recombinant PfMAGLLP): > 90% | EC50 [1]: 839 nM | decrease in potency against parasites as compared with Sal A ([1]; W2 parasites): 16 fold | cross-resistance of Sal A-selected clones [2]: no cross-resistance

O=C(Oc1ccc([N+](=O)[O-])cc1)N1CCC(C(O)(c2ccc3c(c2)OCO3)c2ccc3c(c2)OCO3)CC1 [JZL 184]
inhibition of esterase activity of PfMAGLLP (recombinant PfMAGLLP): 25%

O=C(OC(C(F)(F)F)C(F)(F)F)N1CCC(C(O)(c2ccc3c(c2)OCO3)c2ccc3c(c2)OCO3)CC1 [KML29]
IC50 (recombinant PfMAGLLP): 163 nM | inhibition at 1 µM (recombinant PfMAGLLP): > 90%

O=C(ON1C(=O)CCC1=O)N1CCN(C(c2ccc(Cl)cc2)c2ccc(Cl)cc2)CC1 [MJN110]
inhibition of esterase activity of PfMAGLLP (recombinant PfMAGLLP): more than 90%

CCCCCCCCCCC[C@@H](C[C@@H]1OC(=O)[C@H]1CCCCCC)OC(=O)[C@H](CC(C)C)NC=O [Orlistat]
plasma membrane phenotype of schizonts [3]: disorganized plasma membranes that failed to properly surround the merozoites | potency against recombinant PfMAGLLP relative to Sal A (recombinant PfMAGLLP): equipotent to Sal A | EC50 [1]: 280 nM | cross-resistance of Sal A-selected clones [2]: No significant cross-resistance

Salinipostin A [Sal A]
plasma membrane phenotype of schizonts [3]: disorganized plasma membranes that failed to properly surround the merozoites | competition with FP-Rho for labeling of TgPPT1 [4]: able to compete with FP-Rho for labeling of TgPPT1 | shift in EC50 in parasites overexpressing PF3D7_0808500 or PF3D7_0818600 ([5]; exogenous overexpression): no shift in EC50 | shift in EC50 in parasites overexpressing PfMAGLLP versus WT ([5]; exogenously transfected plasmid): no apparent shift | effect of isopentenyl pyrophosphate (IPP) on potency [1]: unaffected by IPP | inhibition of APT1 (FP-Rho competition) [6]: inhibits the human depalmitoylases APT1 and APT2 in a dose-dependent manner | inhibition of FP-Rho labeling of hydrolases in whole Pf parasites [7]: Several hydrolases were inhibited | sensitivity of parasites expressing WT or catalytically dead PfPARE [8]: equally sensitive | inhibition of APT2 (FP-Rho competition) [9]: inhibits the human depalmitoylases APT1 and APT2 in a dose-dependent manner | relative potency APT2 versus APT1 [9]: increased potency against APT2 over APT1 | selectivity index over a variety of mammalian cell lines [10]: > 1,000

Salinipostin alkyne [Sal alk]
effect of isopentenyl pyrophosphate (IPP) on potency [1]: unaffected by IPP | potency against Pf parasites compared with parent natural product ([1]; Pf parasites, Figure S1): retained full potency
